Active and inactive are the calls of the source. No cut-off for these calls is given here.
Legend:
Format in all cases: functional, cell-based
A549 [1] = assay: Cell cycle arrest in human A549 cells assessed as slight increase in cell accumulation at G2/M phase at 20 uM after 48 hrs by flow cytometry
How it was run: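 Cells seeded in 6-well plates at 1∙10⁶ (NB4) or 0.45∙10⁶ (A549, MCF-7) per well. Treated for 48 h at 10 (NB4, MCF-7), 20 and 30 (A549), or, for NB4, a lower 5; DMSO solvent control. Cell cycle phase distribution and sub-G1 measured by flow cytometry. Mean of two independent experiments.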

A549 [2] = assay: Antiproliferative activity against human A549 cells assessed as cell growth inhibition after 48 hrs by XTT assay; settings: A549, 48 h
How it was run: (§1)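 NB4 grown in RPMI 1640 with 10% FBS and penicillin/streptomycin, A549 and MCF-7 in DMEM, all at 37 °C and 5% CO2. Cells seeded at 1.5∙10⁴ (NB4) or 1.0∙10⁴ (A549, MCF-7) per well. Adherent lines dosed 24 h after plating, NB4 shortly after. Triplicate concentrations from 0.1 to 100, DMSO control at 0.5% v/v. After 48 h exposure, XTT added for 2 h. A450 minus A690 read, GI50 reported with SE.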

MCF7 = assay: Antiproliferative activity against human MCF7 cells assessed as cell growth inhibition after 48 hrs by XTT assay; settings: MCF7, 48 h; how it was run: as §1
[3] = Antiproliferative activity against human NB4 cells assessed as cell growth inhibition after 48 hrs by XTT assay; settings: NB-4, 48 h; how it was run: as §1

SMILES: C=C(C(=O)c1ccc(OC)cc1)C(OC(=O)c1ccccc1)c1ccc([N+](=O)[O-])cc1[N+](=O)[O-] (stereo not given)
- Activity (A549 [1]): Active
- IC50 (A549 [2]): 13 µM
- IC50 (MCF7): > 100 µM
- IC50 [3]: 10 µM

SMILES: C=C(C(=O)c1ccc(OC)cc1)C(C)OC(=O)c1ccccc1 (stereo not given)
- IC50 (A549 [2]): > 100 µM
- IC50 (MCF7): 14.5 µM
- IC50 [3]: 15.7 µM

SMILES: C=C(C/C(=C\c1ccc(C)cc1)C(=O)c1ccc(OC)cc1)C(=O)c1ccc(OC)cc1
- IC50 (A549 [2]): 43.8 µM
- IC50 (MCF7): 26.9 µM
- IC50 [3]: 11.4 µM

SMILES: C=C(C/C(=C\c1ccc(OC(=O)c2ccccc2)cc1)C(=O)c1ccccc1)C(=O)c1ccccc1
- IC50 (A549 [2]): 44.4 µM
- IC50 (MCF7): 61.6 µM
- IC50 [3]: 8 µM

SMILES: COc1ccc(C(=O)/C(=C/c2ccc(Cl)cc2Cl)CCOC(C)=O)cc1
- IC50 (A549 [2]): 69.2 µM
- IC50 (MCF7): 83.4 µM
- IC50 [3]: 34.8 µM

SMILES: C/C=C(\COC(=O)c1ccccc1)C(=O)c1ccc(OC)cc1
- IC50 (A549 [2]): > 100 µM
- IC50 (MCF7): 29.8 µM
- IC50 [3]: 16.2 µM

SMILES: C=C(C(=O)c1ccc(OC)cc1)C(O)c1ccccc1F (stereo not given)
- IC50 (A549 [2]): 15.7 µM
- IC50 (MCF7): 30.9 µM
- IC50 [3]: 6.9 µM

SMILES: COc1ccc(C(=O)/C(=C/C2CCCCC2)CC(C)OC(C)=O)cc1 (stereo not given)
- IC50 (A549 [2]): 98 µM
- IC50 (MCF7): > 100 µM
- IC50 [3]: 33.4 µM

SMILES: C=C(C/C(=C\c1ccc(C)cc1)C(=O)c1ccccc1)C(=O)c1ccccc1
- IC50 (A549 [2]): 20.9 µM
- IC50 (MCF7): 15.9 µM
- IC50 [3]: 7.6 µM

SMILES: COc1ccc(C(=O)/C(=C/c2ccccc2Cl)CCOC(C)=O)cc1
- IC50 (A549 [2]): > 100 µM
- IC50 (MCF7): > 100 µM
- IC50 [3]: 51.6 µM

SMILES: COc1ccc(C(=O)/C(=C/c2ccc(Cl)cc2)CCOC(C)=O)cc1
- IC50 (A549 [2]): 86 µM
- IC50 (MCF7): > 100 µM
- IC50 [3]: 36.3 µM

SMILES: CCC(/C=C(\COC(C)=O)C(=O)c1ccc(OC)cc1)CC
- IC50 (A549 [2]): > 100 µM
- IC50 (MCF7): 13.7 µM
- IC50 [3]: 9.5 µM

SMILES: CC(=O)OC/C(=C/c1ccccc1F)C(=O)c1ccccc1
- IC50 (A549 [2]): 20.3 µM
- IC50 (MCF7): 39.8 µM
- IC50 [3]: 8.3 µM

SMILES: COc1ccc(C(=O)/C(=C/c2ccccc2F)COC(C)=O)cc1
- IC50 (A549 [2]): 22.5 µM
- IC50 (MCF7): 30 µM
- IC50 [3]: 8.2 µM

SMILES: COc1ccc(C(=O)/C(=C/c2ccc([N+](=O)[O-])cc2)CN2CCOCC2)cc1
- IC50 (A549 [2]): 70.1 µM
- IC50 (MCF7): 7 µM
- IC50 [3]: 5.6 µM

SMILES: COc1ccc(C(=O)/C(=C\c2ccccc2Cl)COC(=O)c2ccccc2)cc1
- IC50 (A549 [2]): 52 µM
- IC50 (MCF7): 36 µM
- IC50 [3]: 20.1 µM

SMILES: COc1ccc(C(=O)/C(=C/c2c(F)c(F)c(F)c(F)c2F)CC(C)OC(C)=O)cc1 (stereo not given)
- IC50 (A549 [2]): 91.7 µM
- IC50 (MCF7): > 100 µM
- IC50 [3]: 49 µM

SMILES: C=C(C(=O)c1ccc(OC)cc1)C(OC(=O)c1ccccc1)c1ccc(Cl)cc1Cl (stereo not given)
- IC50 (A549 [2]): 79.2 µM
- IC50 (MCF7): 26.8 µM
- IC50 [3]: 9.7 µM

SMILES: C=C(C(=O)c1ccc(OC)cc1)C(O)c1ccccc1Cl (stereo not given)
- IC50 (A549 [2]): 28.5 µM
- IC50 (MCF7): 29.6 µM
- IC50 [3]: 8.1 µM

SMILES: COc1ccc(C(=O)/C(=C/c2c(F)c(F)c(F)c(F)c2F)CCOC(C)=O)cc1
- IC50 (A549 [2]): 58.1 µM
- IC50 (MCF7): > 100 µM
- IC50 [3]: 28.5 µM

SMILES: COc1ccc(C(=O)/C(=C/C2CCCCC2)COC(C)=O)cc1
- IC50 (A549 [2]): 90 µM
- IC50 (MCF7): 24 µM
- IC50 [3]: 23.3 µM

SMILES: C=C(C(=O)c1ccc(OC)cc1)C(OC(C)=O)C1CCCCC1 (stereo not given)
- IC50 (A549 [2]): > 100 µM
- IC50 (MCF7): 14 µM
- IC50 [3]: 10.5 µM

SMILES: C=C(C(=O)c1ccc(OC)cc1)C(OC(C)=O)C(CC)CC (stereo not given)
- IC50 (A549 [2]): 32.9 µM
- IC50 (MCF7): 38.9 µM
- IC50 [3]: 11.8 µM

SMILES: COc1ccc(C(=O)/C(=C/c2ccc(Cl)cc2Cl)CC(C)OC(C)=O)cc1 (stereo not given)
- IC50 (A549 [2]): 40.3 µM
- IC50 (MCF7): > 100 µM
- IC50 [3]: 36.8 µM

SMILES: COc1ccc(C(=O)/C(=C/c2ccc(Cl)cc2Cl)CN(C)C(=O)c2ccccc2)cc1
- IC50 (A549 [2]): 32.4 µM
- IC50 (MCF7): 39.7 µM
- IC50 [3]: 24 µM

SMILES: COc1ccc(C(=O)/C(=C/c2ccc(C(F)(F)F)cc2)CC(C)C)cc1
- IC50 (A549 [2]): > 100 µM
- IC50 (MCF7): > 100 µM
- IC50 [3]: 12.6 µM

SMILES: COc1ccc(C(=O)/C(=C/c2ccc(Cl)cc2)CC(C)OC(C)=O)cc1 (stereo not given)
- IC50 (A549 [2]): 73.2 µM
- IC50 (MCF7): > 100 µM
- IC50 [3]: 62 µM

SMILES: COc1ccc(C(=O)/C(=C/C2CCCCC2)COC(=O)c2ccccc2)cc1
- IC50 (A549 [2]): 36 µM
- IC50 (MCF7): 13.7 µM
- IC50 [3]: 10.2 µM

Source: ChEMBL document CHEMBL3421532, “Synthesis and antiproliferative activity of α-branched α,β-unsaturated ketones in human hematological and solid cancer cell lines” (Eur J Med Chem, 2015)
